# TLR9-MyD88 inh: inhibitors of TLR9-MyD88 association in cells, primary screen, cell-based, CHO, BLA complementation, fluorescence; CCF4 FRET ratio; inhibition, % at 4.98 µM; actives 0.21% (n = 340,000);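 active means inhibition above the mean over all tested compounds plus 3 SD, cut at about 21% in these data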;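 further: 0% = DMSO only wells and 100% = clavulanate BLA inhibitor control wells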
# NOD2-RIPK2 inh: NOD2-RIPK2 binding disruptors in cells, primary screen, fluorescence, CHO cells, BLA complementation. Receptor-interacting serine/threonine-protein kinase 2 (Homo sapiens), O43353. CCF4 ratio. inhibition, % at 4.98 µM. actives 0.38% (n = 360,000). AID 624267, 2012; in the data active means inhibition above about 21%;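 further: 0% = vehicle only and 100% = reference blocker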
# SKN-1 block: suppressors of acrylamide-induced Pgst-4::GFP reporter in worms, primary screen, SKN-1 inhibitor project, whole organism, uHTS, GFP/RFP fluorescence ratio, strain VP596 | C. elegans VP596 Pgst-4::GFP/RFP ratio, 24 h | inhibition, % at 21.8 µM | actives 0.49% (n = 360,000) | AID 624304, 2012;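 active means interference check ratio from 0.5 to 1.5 plus GFP to RFP signal ratio inhibition reaching or exceeding a fixed threshold, cut at about 30% in these data, passing the limit was not always enough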
# MT1-MMP act inh: blockers of MT1-MMP proenzyme processing, primary screen, HT1080 RFP-PRO-GFP cells, GFP/RFP fluorescence | actives 0.061% (n = 360,000) | Matrix metalloproteinase-14 (Homo sapiens), P50281 | GFP/RFP ratio change, % at 20 µM | AID 651647, 2012 | GFP/RFP ratio fluorescence, overnight; percent of plate control window, DMSO zero;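 active means GFP/RFP ratio change of at least 30% with cell ATP level not reduced by more than half and red fluorescence within 50% of control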
#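 Material: RFP-PRO-GFP reporter HT1080 cells. Dosing: single-point 20 µM compound, 1% DMSO. Controls: DMSO and RFP-L50D-GFP cell wells. Timing: cells overnight before dosing, compound overnight, 37 °C, 5% CO2. Measure: GFP/RFP fluorescence ratio.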
# TLR4 MyD88 comp: inhibitors of TLR4-MyD88 association in cells, primary screen, cell-based, HeLa CL3-4, BLA complementation, FRET ratio; AID 861, 2007; Toll-like receptor 4 (Homo sapiens) + Myeloid differentiation primary response protein …; actives 0.18% (n = 200,000); inhibition, % at 8.4 µM; HeLa CL3-4 TLR4/MyD88 BLA complementation; in the data active means inhibition above about 25%;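 further: 0% = vehicle and 100% = reference inhibitor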
# Target sequence (O00206 whole entry, looked up): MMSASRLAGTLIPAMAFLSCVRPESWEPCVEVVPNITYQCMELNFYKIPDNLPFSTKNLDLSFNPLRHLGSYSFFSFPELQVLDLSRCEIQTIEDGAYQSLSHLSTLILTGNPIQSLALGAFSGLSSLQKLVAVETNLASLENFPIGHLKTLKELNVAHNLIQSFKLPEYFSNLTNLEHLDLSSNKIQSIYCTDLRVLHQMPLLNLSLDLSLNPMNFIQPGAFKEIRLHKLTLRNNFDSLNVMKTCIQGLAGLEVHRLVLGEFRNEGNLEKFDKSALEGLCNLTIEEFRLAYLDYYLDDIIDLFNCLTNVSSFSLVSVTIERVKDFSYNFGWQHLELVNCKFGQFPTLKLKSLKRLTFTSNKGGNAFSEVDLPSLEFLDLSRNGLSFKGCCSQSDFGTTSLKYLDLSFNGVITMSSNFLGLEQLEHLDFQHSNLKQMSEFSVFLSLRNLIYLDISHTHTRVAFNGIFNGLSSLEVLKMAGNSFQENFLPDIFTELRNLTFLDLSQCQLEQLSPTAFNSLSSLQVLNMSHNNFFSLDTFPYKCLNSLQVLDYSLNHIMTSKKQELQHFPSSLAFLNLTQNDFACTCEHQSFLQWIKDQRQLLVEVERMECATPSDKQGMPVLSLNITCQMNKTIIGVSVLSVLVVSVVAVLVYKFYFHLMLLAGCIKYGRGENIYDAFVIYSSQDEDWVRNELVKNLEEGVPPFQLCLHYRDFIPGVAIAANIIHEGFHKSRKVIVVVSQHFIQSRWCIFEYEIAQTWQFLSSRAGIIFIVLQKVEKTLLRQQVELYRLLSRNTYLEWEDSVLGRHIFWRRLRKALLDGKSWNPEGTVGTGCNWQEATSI
# Target sequence (Q99836 whole entry, looked up): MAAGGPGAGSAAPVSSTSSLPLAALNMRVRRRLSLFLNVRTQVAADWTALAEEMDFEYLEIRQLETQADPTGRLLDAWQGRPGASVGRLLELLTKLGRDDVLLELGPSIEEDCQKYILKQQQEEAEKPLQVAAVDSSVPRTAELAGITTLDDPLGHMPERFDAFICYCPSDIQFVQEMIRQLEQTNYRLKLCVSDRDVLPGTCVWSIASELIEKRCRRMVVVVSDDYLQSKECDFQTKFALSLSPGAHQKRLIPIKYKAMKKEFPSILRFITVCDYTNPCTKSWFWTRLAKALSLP
# Numbers without * were called inactive; . = not tested or not shown. This is a sample that favours compounds with a hit; in the whole collection about 0.99% have one here.
SMILES,TLR9-MyD88 inh,NOD2-RIPK2 inh,SKN-1 block,MT1-MMP act inh,TLR4 MyD88 comp
CC1CCCN(CCCNC(=O)c2ccc(N3CCCC3=O)cc2)C1 (stereo not drawn),9.1,-6.9,16.1,-0.3,.
CC(=O)N(c1ccccc1C)C1CCCC1,-11.0,-3.3,-8.0,0.2,1.2
O=C(COc1ccc(Br)cc1CO)Nc1ccc(S(=O)(=O)N2CCCC2)cc1,-1.9,7.0,5.9,0.7,.
N/C(=N\OC(=O)c1ccc(Cl)cc1Cl)c1ccccn1,4.7,13.2,52.2*,1.3,-23.8
c1ccc(N2CCN(c3cnc4ccccc4n3)CC2)cc1,1.5,3.4,47.0*,-1.2,14.0
Cc1cc(C)c(C)c(S(=O)(=O)Nc2ccccc2C(=O)NN2CCOCC2)c1C,-24.6,-8.5,9.3,-3.8,.
CC(C)C(CCNCc1ccccn1)c1ccc(Cl)cc1 (stereo not drawn),1.1,3.4,38.3*,2.4,.
Cc1c(C(=O)O)sc2nc(-c3cccs3)cc(C(F)(F)F)c12,2.6,-9.7,-1.2,0.4,.
N/C(=N\OC(=O)c1cc(Br)ccc1Cl)c1ccccn1,-9.2,1.8,47.2*,1.6,5.4
Fc1ccc(N2CCN(c3cnc4ccccc4n3)CC2)cc1,7.3,-9.5,63.0*,-0.1,.
O=Cc1cn(CC(O)CN2CCCCC2)c2ccccc12 (stereo not drawn),-9.3,-10.1,5.5,-0.7,-1.8
COc1ccc(/C(C)=N/NC(=O)CNC(=O)CCc2ccccc2)c(OC)c1,5.3,-1.7,-3.4,0.2,.
CC(C)N1C(=O)NC2NC(=O)N(C(C)C)C21 (stereo not drawn),.,-1.1,1.5,-0.2,.
C/C(=N\O)c1cc(Cl)ccc1O,8.8,6.8,-9.7,-4.9,.
N/C(=N\OC(=O)c1cccc(C(F)(F)F)c1)c1cnccn1,-1.3,-8.4,29.7,-1.0,.
Cc1ccc2cc3c(NC(=O)c4cccnc4)nn(C)c3nc2c1,9.9,0.1,40.2*,5.6,6.1
O=C(c1cccs1)c1ccc(-c2cccs2)s1,-0.6,-6.7,61.8*,-1.3,10.4
COC(=O)c1cn(CCOc2ccc(C)cc2)c2ccccc12,3.2,3.5,4.8,10.7,9.9
O=C(NCC[C@H]1CC[C@@H](NC(=O)C2CCC2)[C@@H](CO)O1)c1cc(Cl)cc(Cl)c1,.,-11.1,-7.7,-0.6,.
CN(C)c1ccc(C=c2c3ccccc3n3c2cc(-c2ccccc2)[n+]3C)cc1,-11.8,13.1,82.9,9.5,.
N#Cc1c2ccc(OCC(N)=O)cc2n2ccccc12,12.7,7.3,8.7,-8.4,18.1
CNc1cccc2c1C(=O)c1ccccc1C2=O,7.4,-0.5,45.1*,25.3,-6.5
COc1ccc(/C=C/C(=O)NC(=S)Nc2ccc(S(=O)(=O)Nc3cc(C)on3)cc2)cc1,10.1,-5.9,24.1,-0.9,.
Fc1ccc(-c2nnc(-c3ccc(Cl)cc3Cl)o2)cc1,-2.4,-17.1,48.1*,-4.1,-7.4
COCc1cc(C)nc(SCC(=O)Nc2ccc(C)c(C)c2)c1C#N,4.8,-3.6,45.3*,-4.8,17.6
SMILES,TLR9-MyD88 inh,NOD2-RIPK2 inh,SKN-1 block,MT1-MMP act inh,TLR4 MyD88 comp
COc1ccc(S(=O)(=O)/N=C2/C=CC(=O)C(C)=C2C)cc1,3.5,-10.8,-11.8,-5.3,-7.6
O=[N+]([O-])c1ccc2nc(N3CCCC3)sc2c1,6.5,13.0,38.9*,1.8,.
O=C1c2cc(Br)ccc2OC2C=CC=CC12 (stereo not drawn),-1.4,3.0,42.0*,2.7,.
S=C(Nc1ccccc1)Nc1nc2ccccc2n1CCOc1ccccc1,-0.6,-4.0,41.0*,9.4,-5.6
O=[N+]([O-])c1ccc(NN=Cc2cccc([N+](=O)[O-])c2)cc1,0.6,-6.2,38.3*,-6.4,.
NC(=O)c1csc(CCNC(=O)c2ccccc2)n1,3.5,-4.7,3.9,0.0,.
CC1(OC(=O)C2CCCC2)C(=O)C=C2C=C3CCCCN3C=C2C1=O (stereo not drawn),-9.6,-2.6,-3.5,-1.0,.
CC(C)C(c1nnnn1Cc1ccco1)N1CCN(C2CCCC2)CC1 (stereo not drawn),0.8,-7.9,51.2*,2.2,-1.6
CC(C)CCC(CCNCc1ccccn1)c1ccc2c(c1)OCO2 (stereo not drawn),-15.9,1.5,-7.2,.,.
C/C(=N\OCc1ccc(C#N)cc1)c1cc2ccccc2o1,-2.3,6.4,54.2*,5.1,.
O=C(Nc1nccs1)c1ccc2ccccc2c1,-1.3,12.0,43.7*,3.9,.
COc1ccc(C(=O)NC2CC2)cc1OC1CCN(Cc2ccccc2)CC1,-10.2,-4.6,2.6,-4.6,.
Clc1ccc2c(c1)c1cc(Cl)ccc1n2CN1CCOCC1,-7.0,6.2,32.8*,2.9,3.4
COc1cc(CN2C[C@@H](CO)O[C@@H](n3cnc4c(N(C)C(C)C)ncnc43)C2)cc(OC)c1OC,.,10.9,16.8,4.9,.
COc1ccc(-c2nn3c(-c4ccccc4)nnc3s2)cc1,7.4,-1.3,-5.7,-0.7,-6.0
Fc1ccc(-c2nnc(-c3ccc(Cl)cc3)o2)cc1,-1.1,-2.6,25.7,25.9,-7.6
COc1ccccc1C(=O)Nc1ccc2ccccc2c1,0.2,-4.9,48.0*,-4.6,.
NC(=S)c1csc(CCNC(=O)c2ccccc2)n1,-2.8,1.4,7.1,-0.2,.
Clc1ccccc1-c1ncc(-c2ccccc2)o1,0.8,4.7,41.8*,0.5,.
CC(CCC(C)C(C)(C)C)[C@@H]1CC[C@H]2C3C[C@H](OS(O)(=S)=S)[C@H]4C[C@H](OS(O)(=S)=S)[C@@H](OS(O)(=S)=S)C[C@]4(C)[C@H]3CC[C@]12C (stereo partly drawn) (tested in a mixture with another compound),2.3,23.9*,12.9,12.7,.
O=c1c2ccccc2oc2ccc(-c3ccc4[nH]ccc4c3)cc12,0.3,6.3,61.9*,-3.1,.
COc1ccccc1N1CCN(Cc2cc(=O)c(OCC(=O)NC3CCCC3)co2)CC1,-3.6,-0.2,-0.6,5.0,.
CCC(C)[C@@H](NC(=O)OC(C)(C)C)c1nnc(S(=O)(=O)Cc2cccc(C)c2)o1 (stereo partly drawn),7.9,23.7*,1.0,6.4,12.8
Cc1cc(C)n(C(C)CNS(=O)(=O)c2ccc(Cl)cc2)n1 (stereo not drawn),2.7,-12.4,1.9,-1.0,.

# Bioassay records (PubChem BioAssay)
